pIC50: −log10 of the molar value. Converted amounts (≈) assume the structure as drawn. Each block holds one compound with its values, some of them ahead of it. The source made the active and inactive calls. No cut-off for these calls is given here.
Key:
[1] = Aqueous solubility of the compound in 10% PEG400 aqueous solution after 24 hrs by HPLC analysis; assay type: physicochemical
In short: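 Roughly 20.0 mg of solid in 5 mL of 10% PEG400 in water. Sonicated 10 min, then stirred 24 h at 25 °C in a water bath. Centrifuged 10 min at 10,000 rpm and the supernatant passed through a microporous membrane. Concentration measured by HPLC against a standard curve.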

[2] = tested on: SMMC-7721; assay: Inhibition of Ras in human SMMC7721 cells assessed as reduction in phosphorylated Akt level after 8 hrs by immunoblotting analysis; assay type: cell-based
In short: (§1)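 SMMC-7721 cells at 1.5 × 10⁵/mL treated with 3.0, 6.0 or 12 µmol/L compound or vehicle for 8 h. Cells lysed, 50 µg protein per lane run on 12% SDS–PAGE gels. Blots probed for total and phospho-ERK1/2 (Thr202/Tyr204), total and phospho-Akt (Ser473), and β-actin. Densitometry relative to β-actin. Means ± SEM of three experiments.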

[3] = tested on: SMMC-7721; assay: Induction of apoptosis in human SMMC7721 cells assessed as early apoptotic cells at 12 uM after 48 hrs by annexin V-FITC/propidium iodide staining-based flow cytometry (reference value: 3.87%); assay type: functional
[4] = tested on: MCF7; assay: Cytotoxicity against human MCF7 cells after 48 hrs by MTT assay; assay type: functional, cell-based; details: MCF7, 48 h
In short: (§2)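 Cells seeded at 10⁴ per well in DMEM with 10% FBS and grown overnight. Compound at a range of concentrations for 48 h, in triplicate. MTT (5 mg mL⁻¹ stock) added for the last 4 h, formazan dissolved in DMSO, absorbance read at 570 nm. Percent inhibition used to derive IC50. Values are mean ± SEM of at least three independent experiments.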

[5] = tested on: SMMC-7721; assay: Induction of apoptosis in human SMMC7721 cells assessed as viable cells at 3 uM after 48 hrs by annexin V-FITC/propidium iodide staining-based flow cytometry (reference value: 93.81%); assay type: functional; details: SMMC-7721, 48 h, read-out: Activity
[6] = tested on: SMMC-7721; assay: Induction of apoptosis in human SMMC7721 cells assessed as early apoptotic cells at 6 uM after 48 hrs by annexin V-FITC/propidium iodide staining-based flow cytometry (reference value: 3.87%); assay type: functional
[7] = Cytotoxicity against human PANC1 cells after 48 hrs by MTT assay; assay type: functional, cell-based; details: PANC-1, 48 h; in short: as §2
[8] = tested on: SMMC-7721; assay: Induction of apoptosis in human SMMC7721 cells assessed as necrotic cells at 12 uM after 48 hrs by annexin V-FITC/propidium iodide staining-based flow cytometry (reference value: 0.77%); assay type: functional
[9] = tested on: SMMC-7721; assay: Inhibition of Ras in human SMMC7721 cells assessed as reduction in phosphorylated ERK1 level after 8 hrs by immunoblotting analysis; assay type: cell-based; in short: as §1
[10] = Cytotoxicity against human SGC7901 cells after 48 hrs by MTT assay; assay type: functional, cell-based; details: SGC-7901, 48 h; in short: as §2
[11] = tested on: SK-OV-3; assay: Cytotoxicity against human SKOV3 cells after 48 hrs by MTT assay; assay type: functional, cell-based; details: SK-OV-3, 48 h; in short: as §2
[12] = tested on: SMMC-7721; assay: Induction of apoptosis in human SMMC7721 cells assessed as viable cells at 6 uM after 48 hrs by annexin V-FITC/propidium iodide staining-based flow cytometry (reference value: 93.81%); assay type: functional; details: SMMC-7721, 48 h, read-out: Activity
[13] = tested on: SMMC-7721; assay: Induction of apoptosis in human SMMC7721 cells assessed as late apoptotic cells at 12 uM after 48 hrs by annexin V-FITC/propidium iodide staining-based flow cytometry (reference value: 1.55%); assay type: functional
[14] = tested on: SMMC-7721; assay: Induction of apoptosis in human SMMC7721 cells assessed as early apoptotic cells at 3 uM after 48 hrs by annexin V-FITC/propidium iodide staining-based flow cytometry (reference value: 3.87%); assay type: functional
[15] = tested on: SMMC-7721; assay: Inhibition of Ras in human SMMC7721 cells assessed as reduction in phosphorylated Akt level at 12 uM after 8 hrs by immunoblotting analysis; assay type: cell-based; in short: as §1
[16] = tested on: SMMC-7721; assay: Induction of apoptosis in human SMMC7721 cells assessed as late apoptotic cells at 3 uM after 48 hrs by annexin V-FITC/propidium iodide staining-based flow cytometry (reference value: 1.55%); assay type: functional
[17] = tested on: EJ; assay: Cytotoxicity against human EJ cells after 48 hrs by MTT assay; assay type: functional, cell-based; in short: as §2
[18] = tested on: SMMC-7721; assay: Inhibition of Ras in human SMMC7721 cells assessed as reduction in phosphorylated ERK2 level at 12 uM after 8 hrs by immunoblotting analysis; assay type: cell-based; in short: as §1
[19] = tested on: SMMC-7721; assay: Cytotoxicity against human SMMC7721 cells after 48 hrs by MTT assay; assay type: functional, cell-based; details: SMMC-7721, 48 h; in short: as §2
[20] = Cytotoxicity against human H460 cells after 48 hrs by MTT assay; assay type: functional, cell-based; details: NCI-H460, 48 h; in short: as §2
[21] = tested on: SMMC-7721; assay: Inhibition of Ras in human SMMC7721 cells assessed as reduction in phosphorylated ERK2 level after 8 hrs by immunoblotting analysis; assay type: cell-based; in short: as §1
[22] = tested on: SMMC-7721; assay: Induction of apoptosis in human SMMC7721 cells assessed as necrotic cells at 6 uM after 48 hrs by annexin V-FITC/propidium iodide staining-based flow cytometry (reference value: 0.77%); assay type: functional
[23] = tested on: SMMC-7721; assay: Induction of apoptosis in human SMMC7721 cells after 48 hrs by annexin V-FITC/propidium iodide staining-based flow cytometry; assay type: functional, cell-based
[24] = tested on: SMMC-7721; assay: Induction of apoptosis in human SMMC7721 cells assessed as necrotic cells at 3 uM after 48 hrs by annexin V-FITC/propidium iodide staining-based flow cytometry (reference value: 0.77%); assay type: functional
[25] = Lipophilicity, log P of the compound in 10% PEG400 aqueous solution; assay type: physicochemical
[26] = tested on: SMMC-7721; assay: Induction of apoptosis in human SMMC7721 cells assessed as increase in Bax level after 48 hrs by Western blotting analysis; assay type: functional, cell-based
In short: (§3)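 SMMC-7721 cells treated with or without compound at several concentrations for 48 h. Lysates immunoblotted for Bax, Bcl-2 and caspase-3, with β-actin as loading control. Band levels relative to β-actin quantified by densitometric scanning. Means ± SEM from three separate experiments.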

[27] = tested on: SMMC-7721; assay: Induction of apoptosis in human SMMC7721 cells assessed as reduction in Bcl2 level after 48 hrs by Western blotting analysis; assay type: functional, cell-based
[28] = tested on: SMMC-7721; assay: Induction of apoptosis in human SMMC7721 cells assessed as late apoptotic cells at 6 uM after 48 hrs by annexin V-FITC/propidium iodide staining-based flow cytometry (reference value: 1.55%); assay type: functional
[29] = tested on: SMMC-7721; assay: Inhibition of Ras in human SMMC7721 cells assessed as reduction in phosphorylated ERK1 level at 12 uM after 8 hrs by immunoblotting analysis; assay type: cell-based; in short: as §1
[30] = tested on: SMMC-7721; assay: Induction of apoptosis in human SMMC7721 cells assessed as viable cells at 12 uM after 48 hrs by annexin V-FITC/propidium iodide staining-based flow cytometry (reference value: 93.81%); assay type: functional; details: SMMC-7721, 48 h, read-out: Activity
[31] = tested on: SMMC-7721; assay: Induction of apoptosis in human SMMC7721 cells assessed as increase in caspase-3 level after 48 hrs by Western blotting analysis; assay type: functional, cell-based; in short: as §3

- solubility at 24 h [1]: 23.8 mg/mL (≈ 53.4 mM)
- logP [25]: 4.85
Structure (SMILES): CC(C)=CCC/C(C)=C/CC/C(C)=C/CSc1ccccc1C(=O)NCCOCCN
- Activity [2]: Dose-dependent effect
- Activity [3]: 59.67%
- pIC50 [4]: 5.14
- viability at 3 µM [5]: 84%
- Activity [6]: 29.84%
- pIC50 [7]: 5.42
- Activity [8]: 0.21%
- Activity [9]: Dose-dependent effect
- pIC50 [10]: 5.12
- pIC50 [11]: 5.17
- viability at 6 µM [12]: 49.4%
- Activity [13]: 24.84%
- Activity [14]: 10.9%
- Activity [15]: Active
- Activity [16]: 4.85%
- pIC50 [17]: 5.21
- Activity [18]: Active
- pIC50 [19]: 5.24
- pIC50 [20]: 5.16
- Activity [21]: Dose-dependent effect
- Activity [22]: 2.07%
- Activity [23]: Dose-dependent effect
- Activity [24]: 0.24%
- Activity [26]: Dose-dependent effect
- Activity [27]: Dose-dependent effect
- Activity [28]: 18.68%
- Activity [29]: Active
- viability at 12 µM [30]: 15.3%
- Activity [31]: Dose-dependent effect

Structure (SMILES): CNC(=O)c1cc(Oc2ccc(NC(=O)Nc3ccc(Cl)c(C(F)(F)F)c3)cc2)ccn1 [SORAFENIB]
- pIC50 [4]: 5.04
- pIC50 [7]: 4.91
- pIC50 [10]: 4.94
- pIC50 [11]: 5.03
- pIC50 [17]: 4.64
- pIC50 [19]: 4.73
- pIC50 [20]: 4.97

- solubility at 24 h [1]: 18 mg/mL (≈ 40.6 mM)
- logP [25]: 5.98
Structure (SMILES): CC(C)=CCC/C(C)=C/CC/C(C)=C/CSc1ccccc1C(=O)NCCCCCN
- pIC50 [4]: 5.11
- pIC50 [7]: 5.12
- pIC50 [10]: 5.13
- pIC50 [11]: 5.15
- pIC50 [17]: 5.01
- pIC50 [19]: 5.04
- pIC50 [20]: 5.05

Structure (SMILES): CC(C)=CCC/C(C)=C/CC/C(C)=C/CSc1ccccc1C(=O)NCCCCN
- pIC50 [4]: 4.95
- pIC50 [7]: 4.98
- pIC50 [10]: 4.95
- pIC50 [11]: 5.11
- pIC50 [17]: 4.88
- pIC50 [19]: 4.82
- pIC50 [20]: 4.90

- solubility at 24 h [1]: 3.65 mg/mL (≈ 10.2 mM)
- logP [25]: 6.32
Structure (SMILES): CC(C)=CCC/C(C)=C/CC/C(C)=C/CSc1ccccc1C(=O)O [SALIRASIB]
- Activity [3]: 13.49%
- pIC50 [4]: 4.31
- pIC50 [7]: 4.27
- Activity [8]: 0.21%
- pIC50 [10]: 4.38
- pIC50 [11]: 4.29
- Activity [13]: 5.87%
- Activity [15]: Active
- pIC50 [17]: 4.32
- Activity [18]: Active
- pIC50 [19]: 4.16
- pIC50 [20]: 4.31
- Activity [29]: Active
- viability at 12 µM [30]: 80.4%

Structure (SMILES): CC(C)=CCC/C(C)=C/CC/C(C)=C/CSc1ccccc1C(=O)NCCCNC(=O)c1ccccc1SC/C=C(\C)CC/C=C(\C)CCC=C(C)C
- pIC50 [4]: < 4.30
- pIC50 [7]: < 4.30
- pIC50 [10]: < 4.30
- pIC50 [11]: < 4.30
- pIC50 [17]: < 4.30
- pIC50 [19]: < 4.30
- pIC50 [20]: < 4.30

Structure (SMILES): CC(C)=CCC/C(C)=C/CC/C(C)=C/CSc1ccccc1C(=O)NCCCCCCN
- pIC50 [4]: 5.10
- pIC50 [7]: 5.06
- pIC50 [10]: 5.10
- pIC50 [11]: 5.12
- pIC50 [17]: 5.00
- pIC50 [19]: 5.10
- pIC50 [20]: 5.12

Structure (SMILES): CC(C)=CCC/C(C)=C/CC/C(C)=C/CSc1ccccc1C(=O)NCCCCNC(=O)c1ccccc1SC/C=C(\C)CC/C=C(\C)CCC=C(C)C
- pIC50 [4]: 4.34
- pIC50 [7]: < 4.30
- pIC50 [10]: < 4.30
- pIC50 [11]: < 4.30
- pIC50 [17]: < 4.30
- pIC50 [19]: < 4.30
- pIC50 [20]: < 4.30

Source: ChEMBL document CHEMBL3102776, “Synthesis and biological evaluation of farnesylthiosalicylamides as potential anti-tumor agents” (Bioorg Med Chem, 2014)
